Data set [1] is described as follows: Solubility in HBSS buffer at 20 mM at pH 7.4 after 1 hr. It is filed as physicochemical. In a few lines:
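20 mM DMSO stocks serially diluted in DMSO, then diluted 1:200 into HBSS pH 7.4. After 1 h incubation, plates read on a solubility scanner.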

The nature of data set [2]: Apparent permeability from apical to basolateral side in MDCK2 cells at 5 uM after 120 mins. It is filed as ADME, cell-based, Canis lupus familiaris, MDCK-II. Particulars: dog, MDCK; call rule not given here. In a few lines: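 Compound at 5 µM in mHBSS pH 7.4 applied to MDCK II cell monolayers for 120 min at 37 °C. Apical and basolateral chambers sampled and analysed by LC/MS/MS.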
The nature of data set [3]: Oxidative metabolic stability in mouse liver microsomes at 1 uM after 30 mins in presence of 1 mM NADPH. It is filed as ADME, Microsome. Particulars: for remaining at 0.5 h, 1 µM: liver microsomes, read-out: Stability; for Stability: microsomes, 0.5 h, 1 µM. In short, it runs like this: (§1)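 Oxidative stability: compound at 1 µM incubated 30 min at 37 °C in phosphate buffer with liver microsomes (0.5 mg/ml protein) plus 1 mM NADPH. Percent parent remaining reported. Human or mouse microsomes per line.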
(Liver microsomes are vesicles of endoplasmic reticulum, rich in cytochrome P450 enzymes.)

Data set [4] can be described thus: Metabolic stability in human liver microsomes at 2 uM after 30 mins in presence of 1 mM UDPGA. It is filed as ADME, Microsome. The settings on record: read-out: Stability. In short, it runs like this:
(§2)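 Glucuronidation stability: 2 µM compound incubated 30 min at 37 °C in phosphate buffer with liver microsomes (0.5 mg protein), 1 mM UDPGA, 100 mM MgCl2 and 25 µg/mL alamethicin. Read-out is percent parent compound remaining. Human or mouse microsomes per line.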

Data set [5] can be described thus: Metabolic stability in mouse liver microsomes at 2 uM after 30 mins in presence of 1 mM UDPGA. It is filed as ADME, Microsome. Particulars: read-out: Stability. In short, it runs like this:
as §2

Data set [6] concerns the target Gamma-secretase. Put plainly: Inhibition of Gamma-secretase in human IMR-32 cells after 2 hrs by ELISA assay. It is filed as cell-based. In short, it runs like this:
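γ-Secretase came from IMR-32 cell membranes, and compound was first diluted in DMSO. Reaction at 37 °C was started with MBPC-125 Swedish substrate, run for 2 h, then stopped with SDS. Cleaved substrate was measured by Aβ40-specific ELISA. Values are means of three experiments.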
(ELISA stands for enzyme-linked immunosorbent assay.)

Data set [7] in a line: (§3) Oxidative metabolic stability in human liver microsomes at 1 uM after 30 mins in presence of 1 mM NADPH. The settings on record: liver microsomes, read-out: Stability. It is filed as ADME, Microsome. In a few lines: as §1
Data set [8] has as its system Mus musculus. Put plainly: Reduction of cortical abeta40 level in FVB mouse at 3 mg/kg, po after 3 hrs. It is filed as functional. More on the design: scale not given: the % may be the effect or the level left.
In data set [9] the test system is Mus musculus. Nature of the data set: Reduction of cortical abeta40 level in FVB mouse at 30 mg/kg, po after 3 hrs. It is filed as functional. Details: scale not given: the % may be the effect or the level left.
Data set [10] concerns Liver microsomes. The data set is described as §3. It is filed as ADME, Microsome. The settings on record: microsomes, 0.5 h, 1 µM. In short, it runs like this:
as §1

The structures appear in SMILES notation. Converted amounts (≈) assume the structure as drawn.

Consider `C[C@@H]1c2c[nH]nc2-c2cc(F)ccc2N1S(=O)(=O)c1ccc(Cl)cc1`, for which, in data set [1], the solubility at 1 h is above 100 µM. The Papp A→B at 2 h, 5 µM in data set [2] stood at 19.8 ×10⁻⁶ cm/s. Moreover, the values for the remaining at 0.5 h, 1 µM in data set [3] and in data set [7] were 7% and 1%, respectively. In addition, the remaining at 0.5 h, 2 µM in [4] is 77%; in [5], 91%. The same compound had an IC50 in [6] of 620 pM. Further, the Activity is reported as 7% in data set [8] and 37% in data set [9].

Turning to `O=S(=O)(c1ccc(C(F)(F)F)cn1)N1c2ccc(F)cc2-c2n[nH]cc2[C@H]1C1CC1`, the solubility at 1 h in data set [1] is 95 µM (≈ 41.6 µg/mL). In data set [2], the Papp A→B at 2 h, 5 µM was found to be 24.9 ×10⁻⁶ cm/s. Also, the remaining at 0.5 h, 1 µM in data set [3] was determined as 83%; in data set [7], 95%. Also, the remaining at 0.5 h, 2 µM in data set [4] was 97%; in data set [5] it was 89%. For the same compound, inhibition in data set [6] was half-maximal at 670 pM (IC50). Also, the Activity in data set [8] came to 43%.

With `COC(=O)c1ccc2c(c1)N(S(=O)(=O)c1ccc(C(F)(F)F)cc1)C(C1CC1)c1c[nH]nc1-2` (racemic), the Stability result in [3] and in data set [10] was “Not Active” in each case. For the same compound, the concentration for half-maximal inhibition (IC50) in data set [6] was determined as 260 pM.

Regarding `O=S(=O)(c1ccccc1)N1c2ccccc2-c2n[nH]cc2C1C1CC1` (single isomer, unassigned; enantiomer 1), the Stability result in data set [3] and in data set [10] was “Not Active” each time. In data set [6], this compound gave an IC50 of 4200 pM.

The term solubility denotes the dissolved amount per volume that the medium holds. The Papp A→B is how fast a substance crosses the layer from the apical side. One may read the IC50 as the concentration that gives 50% inhibition.

The values above are taken from ChEMBL document CHEMBL1155356, “Design, synthesis, and structure-activity relationship of novel orally efficacious pyrazole/sulfonamide based dihydroquinoline gamma-secretase inhibitors” (Bioorg Med Chem Lett, 2009).
